Measurements from publication PMC11579378 (Scientific Reports, 2024).
Where no end group is shown, it is not given here.

biological target: ACE1 (Homo sapiens, UniProt P12821); assay: In vitro ACE1 inhibition assay; type: biochemical
Method in brief: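 Commercial WST colorimetric kit, run per the manufacturer's instructions. Test peptides were diluted in PBS to 0.01–100 µM and mixed with substrate buffer and enzyme working solution, then incubated 1 h at 37 °C. Indicator working solution was added for 5 min at room temperature, and absorbance was read at 450 nm. Blanks with and without enzyme were included. Assays were run in triplicate, and IC50 was obtained by nonlinear regression of inhibition against concentration.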

ACE1, sequence (P12821 30-1306): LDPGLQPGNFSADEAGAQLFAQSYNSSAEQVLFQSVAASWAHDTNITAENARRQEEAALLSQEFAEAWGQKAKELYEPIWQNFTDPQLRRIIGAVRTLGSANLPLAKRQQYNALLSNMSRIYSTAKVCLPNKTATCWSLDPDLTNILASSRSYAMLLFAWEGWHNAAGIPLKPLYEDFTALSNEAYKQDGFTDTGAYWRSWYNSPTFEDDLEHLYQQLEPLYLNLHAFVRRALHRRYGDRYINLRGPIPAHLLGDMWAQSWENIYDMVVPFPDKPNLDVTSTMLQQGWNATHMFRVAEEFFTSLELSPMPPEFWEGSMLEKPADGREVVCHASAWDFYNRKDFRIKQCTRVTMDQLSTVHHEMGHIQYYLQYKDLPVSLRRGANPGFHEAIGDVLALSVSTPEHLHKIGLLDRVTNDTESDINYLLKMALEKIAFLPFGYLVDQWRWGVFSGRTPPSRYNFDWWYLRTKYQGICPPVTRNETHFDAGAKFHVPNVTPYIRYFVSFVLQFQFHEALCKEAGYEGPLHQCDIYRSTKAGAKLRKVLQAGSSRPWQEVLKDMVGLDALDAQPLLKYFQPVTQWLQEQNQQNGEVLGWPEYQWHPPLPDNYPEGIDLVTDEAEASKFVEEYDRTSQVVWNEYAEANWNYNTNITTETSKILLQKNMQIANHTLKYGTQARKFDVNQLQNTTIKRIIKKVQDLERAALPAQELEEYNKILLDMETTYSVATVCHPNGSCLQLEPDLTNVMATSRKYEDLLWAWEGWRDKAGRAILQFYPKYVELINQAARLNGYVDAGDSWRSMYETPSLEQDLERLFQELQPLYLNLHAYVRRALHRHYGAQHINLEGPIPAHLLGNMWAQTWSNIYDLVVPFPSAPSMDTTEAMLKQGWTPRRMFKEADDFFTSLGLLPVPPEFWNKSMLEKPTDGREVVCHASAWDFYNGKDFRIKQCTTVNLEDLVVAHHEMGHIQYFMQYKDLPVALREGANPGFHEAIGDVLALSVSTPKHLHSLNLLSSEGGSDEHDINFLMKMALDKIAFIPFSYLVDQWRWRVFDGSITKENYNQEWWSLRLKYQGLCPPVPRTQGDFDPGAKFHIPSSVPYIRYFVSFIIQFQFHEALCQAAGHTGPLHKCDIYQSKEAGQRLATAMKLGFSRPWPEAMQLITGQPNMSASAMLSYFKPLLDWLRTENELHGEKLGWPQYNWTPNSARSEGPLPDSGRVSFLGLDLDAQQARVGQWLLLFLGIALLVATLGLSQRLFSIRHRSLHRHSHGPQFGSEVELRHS

Molecule	IC50
RVDPVNFKLLSH [RVD-Hp-L, RVD-Hemopressin-L]	2.52 ± 0.11 µM
RVDPVNFKFLSH [RVD-Hp-F, RVD-Hemopressin-F]	12.4 ± 2.92 µM
VDPVNFKFLSH [VD-Hp-F, VD-Hemopressin-F]	10.8 ± 0.79 µM
VDPVNFKLLSH [VD-Hp-L, VD-Hemopressin-L]	4.54 ± 0.83 µM
CC(C)C[C@H](NC(=O)[C@H](Cc1ccccc1)NC(=O)[C@H](CCCCN)NC(=O)[C@H](Cc1ccccc1)NC(=O)[C@H](CC(N)=O)NC(=O)[C@@H](NC(=O)[C@@H]1CCCN1)C(C)C)C(=O)N[C@@H](CO)C(=O)N[C@@H](Cc1cnc[nH]1)C(=O)O [Hp-F, Hemopressin-F]	6.22 ± 0.44 µM
CC(C)C[C@H](NC(=O)[C@H](CC(C)C)NC(=O)[C@H](CCCCN)NC(=O)[C@H](Cc1ccccc1)NC(=O)[C@H](CC(N)=O)NC(=O)[C@@H](NC(=O)[C@@H]1CCCN1)C(C)C)C(=O)N[C@@H](CO)C(=O)N[C@@H](Cc1c[nH]cn1)C(=O)O [Hp-L, Hemopressin-L]	3.86 ± 0.87 µM
